The source of these data is ChEMBL document CHEMBL1127640, “Synthesis and evaluation of 7 alpha-iodo-5 alpha-dihydrotestosterone as a potential radioligand for androgen receptor” (J Med Chem, 1994).

The species named for one test is Rattus norvegicus. The test is described as follows: Relative binding affinity for progesterone receptor in rat uterine cytosol extract. The settings on record: Uterus. The essentials: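 Tissue homogenized in molybdate-free TEGT buffer, and cytosol (105000g supernatant) used at 0.8–1.2 mg/mL protein. Incubation was 20 h at 4 °C with 1.0 nM [3H]R5020 (final) over a competitor range. Bound/free separated on Sephadex LH-20, then scintillation counting.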

In test [1] the target is T1, Progesterone receptor (Homo sapiens) (UniProt P06401).
T1 sequence (whole entry): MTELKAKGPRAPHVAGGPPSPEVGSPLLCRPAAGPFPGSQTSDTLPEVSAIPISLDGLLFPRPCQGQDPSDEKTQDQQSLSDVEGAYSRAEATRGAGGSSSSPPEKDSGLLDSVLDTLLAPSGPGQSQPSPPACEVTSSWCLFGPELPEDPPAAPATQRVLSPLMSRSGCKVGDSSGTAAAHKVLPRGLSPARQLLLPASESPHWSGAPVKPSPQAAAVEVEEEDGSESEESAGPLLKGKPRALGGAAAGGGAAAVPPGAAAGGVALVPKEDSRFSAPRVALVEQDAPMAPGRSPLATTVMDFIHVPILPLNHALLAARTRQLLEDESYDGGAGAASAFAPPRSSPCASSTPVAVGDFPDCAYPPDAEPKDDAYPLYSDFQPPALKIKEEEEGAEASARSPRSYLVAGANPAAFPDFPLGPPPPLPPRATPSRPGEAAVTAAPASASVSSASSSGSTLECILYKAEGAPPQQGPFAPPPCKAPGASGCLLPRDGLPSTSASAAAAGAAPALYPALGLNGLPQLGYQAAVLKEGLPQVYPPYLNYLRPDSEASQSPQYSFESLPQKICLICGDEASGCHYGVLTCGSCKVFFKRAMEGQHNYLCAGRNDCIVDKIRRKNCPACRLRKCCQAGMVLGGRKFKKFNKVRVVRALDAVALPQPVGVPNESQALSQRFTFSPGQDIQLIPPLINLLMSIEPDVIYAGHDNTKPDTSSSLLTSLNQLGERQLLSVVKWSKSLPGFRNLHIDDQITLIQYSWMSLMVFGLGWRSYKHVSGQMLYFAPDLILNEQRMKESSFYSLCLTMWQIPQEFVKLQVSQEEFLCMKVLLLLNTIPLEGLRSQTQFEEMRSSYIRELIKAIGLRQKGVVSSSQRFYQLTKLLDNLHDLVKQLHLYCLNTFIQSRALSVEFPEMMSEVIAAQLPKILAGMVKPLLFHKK
The test is described as follows: Relative binding affinity for progesterone receptor in MCF-7 cell cytosol extract.

As for `CC12CC[C@H]3[C@@H]([C@H](I)C[C@H]4CC(=O)CCC43C)[C@@H]1CCC2O` (some centres not stated), the Binding in the test filed under Rattus norvegicus was 1.12%; in test [1], 0.239%.

In the case of `CC(=O)[C@H]1CC[C@H]2[C@@H]3CCC4=CC(=O)CC[C@]4(C)[C@H]3CC[C@]12C`, the Binding (in the test filed under Rattus norvegicus; in test [1]) was 100% each time.

As to `C[C@]12CCC(=O)C[C@@H]1CC[C@@H]1[C@@H]2CC[C@]2(C)[C@@H](O)CC[C@@H]12`, the figures for the Binding (in the test filed under Rattus norvegicus; in test [1]) were 1.26% and 0.205%, respectively.

Regarding `C[C@]1(O)CC[C@H]2[C@@H]3CCC4=CC(=O)CCC4=C3C=C[C@@]21C`, the Binding in the test listed under Rattus norvegicus was determined as 142%; in test [1], 98%.

Regarding `C[C@@H]1CC2=CC(=O)CCC2[C@H]2CC[C@@]3(C)[C@@H](CC[C@@]3(O)/C=C/I)[C@H]12` (some centres not stated), the results for the Binding (in the test filed under Rattus norvegicus; in test [1]) were 12.3% and 9.84%, respectively.

On to `C[C@]12CC[C@H]3[C@@H](CCC4=CC(=O)CC[C@@]43C)[C@@H]1CC[C@@H]2O`, for which the Binding is 1.55% in the test filed under Rattus norvegicus and 0.112% in test [1].
